Drawing on ChEMBL document CHEMBL1154602, “Toward a rational design of multitarget-directed antioxidants: merging memoquin and lipoic acid molecular frameworks” (J Med Chem, 2009), this text covers Activity, IC50 and inhibition for six molecules.

Activity calls are given as the source filed them. The calls are words filed in the database; no cut-off is given here.

Test [1] has as its system T67. Kind of test: Antioxidant activity in human T67 cells assessed as inhibition of tert-butyl hydroperoxide-induced ROS production at 10 uM after 24 hrs by fluorescence assay in presence of 2.5 uM sulforaphane treated for 24 hrs before compound addition. It is filed as functional, cell-based. In short, it runs like this: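 T67 cells pretreated with 2.5 μM sulforaphane to raise NQO1 activity; ROS formation induced by t-BuOOH; oxidized form tested at 10 μM; significance set at p ≤ 0.05 versus t-BuOOH + sulforaphane-treated cells.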

In test [2] the test system is T67. Kind of test: Antioxidant activity in human T67 cells assessed as inhibition of tert-butyl hydroperoxide-induced ROS production at 10 uM after 24 hrs by fluorescence assay. It is filed as functional, cell-based. In a few lines: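 T67 cells without sulforaphane pretreatment; ROS formation induced by t-BuOOH; oxidized form tested at 10 μM; significance set at p ≤ 0.05 versus t-BuOOH-treated cells.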

The species named for test [3] is Bos taurus. Put plainly: Antioxidant activity in bovine heart submitochondrial particles assessed as inhibition of antimycin A-induced ROS production at 10 uM by fluorescence assay. The test is classed as functional. In a few lines:
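Submitochondrial particles given NADH; ROS production triggered by antimycin A addition. Quinone (oxidized) form tested at 10 μM.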

Test [4] is filed under the species Bos taurus. Kind of test: Antioxidant activity in bovine heart submitochondrial particles assessed as inhibition of antimycin A-induced ROS production at 10 uM pretreated for 30 mins with human NQO1 by fluorescence assay. It is filed as functional. In a few lines:
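Submitochondrial particles given NADH; ROS production triggered by antimycin A. Compound first reduced by 30 min preincubation with purified human NQO1 using NADH as substrate, reaction then stopped with 10 μM dicumarol; tested at 10 μM.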

The target of the next test is Acetylcholinesterase (Homo sapiens, UniProt P22303). Kind of test: Inhibition of human recombinant AChE by Ellman's method. In a few lines:
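Human recombinant AChE. IC50 is the inhibitor concentration that decreases enzyme activity by 50%. Values are the mean of two independent measurements, each run in triplicate, with SEM.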
(In general: In Ellman's method for cholinesterases, released thiocholine reacts with DTNB.)

Test [5] can be described thus: Inhibition of amyloid beta (1 to 42) self-aggregation assessed as amyloid fibril formation at 10 uM by thioflavin-T based fluorometric assay. In short, it runs like this:
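Self-induced Aβ(1-42) aggregation at 50 μM, test compound at 10 μM; percent inhibition reported with SEM.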

For the next test, the target named is Cholinesterase (Homo sapiens, UniProt P06276). Kind of test: Inhibition of human recombinant BChE by Ellman's method.
Sequence of Cholinesterase (P06276 whole entry): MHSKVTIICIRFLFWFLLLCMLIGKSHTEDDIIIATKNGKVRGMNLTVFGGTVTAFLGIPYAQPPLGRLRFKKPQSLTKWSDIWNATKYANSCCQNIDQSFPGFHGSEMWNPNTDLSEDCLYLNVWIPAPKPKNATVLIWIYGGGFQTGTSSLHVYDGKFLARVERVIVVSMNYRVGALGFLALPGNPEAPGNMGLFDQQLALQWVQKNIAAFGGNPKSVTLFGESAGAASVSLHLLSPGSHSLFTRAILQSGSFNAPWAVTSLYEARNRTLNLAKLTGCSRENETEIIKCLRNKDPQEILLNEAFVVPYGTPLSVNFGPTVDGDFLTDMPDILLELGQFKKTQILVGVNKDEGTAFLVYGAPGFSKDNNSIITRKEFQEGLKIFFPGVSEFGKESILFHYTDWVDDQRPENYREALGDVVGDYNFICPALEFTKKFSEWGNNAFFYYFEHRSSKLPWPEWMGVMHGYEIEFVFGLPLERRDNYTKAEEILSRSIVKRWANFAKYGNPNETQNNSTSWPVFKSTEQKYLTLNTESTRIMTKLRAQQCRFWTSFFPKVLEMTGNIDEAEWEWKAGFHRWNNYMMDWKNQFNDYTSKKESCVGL

Sequence of Acetylcholinesterase (P22303 whole entry): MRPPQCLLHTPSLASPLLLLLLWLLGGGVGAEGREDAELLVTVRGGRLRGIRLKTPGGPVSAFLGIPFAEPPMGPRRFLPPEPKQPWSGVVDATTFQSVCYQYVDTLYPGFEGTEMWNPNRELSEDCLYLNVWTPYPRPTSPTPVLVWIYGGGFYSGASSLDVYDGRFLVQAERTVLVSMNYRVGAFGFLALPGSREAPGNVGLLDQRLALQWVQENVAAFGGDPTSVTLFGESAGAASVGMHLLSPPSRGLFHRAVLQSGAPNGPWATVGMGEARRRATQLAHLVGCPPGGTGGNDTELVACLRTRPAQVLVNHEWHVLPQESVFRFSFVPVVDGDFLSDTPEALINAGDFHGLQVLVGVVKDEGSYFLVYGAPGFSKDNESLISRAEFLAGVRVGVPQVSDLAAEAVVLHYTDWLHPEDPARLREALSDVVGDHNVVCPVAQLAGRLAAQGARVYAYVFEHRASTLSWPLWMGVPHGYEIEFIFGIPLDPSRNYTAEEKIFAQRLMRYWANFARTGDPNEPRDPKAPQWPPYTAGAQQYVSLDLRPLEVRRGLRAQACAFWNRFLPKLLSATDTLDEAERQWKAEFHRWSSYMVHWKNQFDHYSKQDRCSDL

For orientation: IC50 means the point on the concentration scale where inhibition reaches its midpoint. What is called inhibition is the change of the read-out against control, counted positive when it falls. For `CCN(CCCNC1=CC(=O)C(NCCCNC(=O)CCCCC2CCSS2)=CC1=O)Cc1ccccc1OC` (stereo unspecified), the result in the test on T67 [1], with T67 [2], in the test filed under Bos taurus [3] and in the test listed under Bos taurus [4] was Active. Besides, the concentration for half-maximal inhibition (IC50) at Acetylcholinesterase stood at 190 nM; on Cholinesterase, 212 µM. Moreover, the inhibition in test [5] worked out at 19.2%.
In the case of `CCN(CCCCCCNC1=CC(=O)C(NCCCCCCNC(=O)CCCCC2CCSS2)=CC1=O)Cc1ccccc1OC` (stereo unspecified), the result in the test with T67 [1], in the test on T67 [2], in the test listed under Bos taurus [3] and in the test listed under Bos taurus [4] was Active. The results for the IC50 at Acetylcholinesterase and at Cholinesterase were 100 nM and 4.99 µM, respectively. In addition, the inhibition in test [5] was found to be 45.4%.
For the molecule `CCN(CCCCCCNC1=CC(=O)C(NCCCNC(=O)CCCCC2CCSS2)=CC1=O)Cc1ccccc1OC` (stereo unspecified), the result with T67 [1], in the test on T67 [2], in the test filed under Bos taurus [3] and in the test filed under Bos taurus [4] was Active. For the same molecule, the IC50 is 150 nM at Acetylcholinesterase and 21 µM at Cholinesterase. In test [5], the inhibition is 34.4%.
With `CCN(CCCCCCNC1=CC(=O)C(NCCCCCCN(CC)Cc2ccccc2OC)=CC1=O)Cc1ccccc1OC` [MEMOQUIN], the IC50 at Acetylcholinesterase stood at 1.5 nM.
With `O=C(CCCCC1CCSS1)NCCCNc1c2c(nc3cc(Cl)ccc13)CCCC2` (stereo unspecified), the outcome in the test on T67 [1] was inactive. Moreover, the inhibition in test [5] was less than 10%.
As for `CCN(CCCNC1=CC(=O)C(NCCCCCCNC(=O)CCCCC2CCSS2)=CC1=O)Cc1ccccc1OC` (stereo unspecified), the result in the test on T67 [1], in the test on T67 [2], in the test listed under Bos taurus [3] and in the test listed under Bos taurus [4] was Active. In addition, the IC50 is 160 nM on Acetylcholinesterase and 11.1 µM on Cholinesterase. In test [5], the inhibition stood at 31.8%.
